Test results: ChEMBL document CHEMBL4513216, “Probing the Open Global Health Chemical Diversity Library for Multistage-Active Starting Points for Next-Generation Antimalarials” (ACS Infect Dis, 2020)

Assay: Toxicity liver stage against HepG2, at 10uM
Assay type: cell-based
Parameters: test concentration 10 uM, cell line HepG2-A16-CD81EGFP
Conditions: human, HepG2-A16-CD81EGFP cells; read-out: INHIBITION
Summary of the method: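 Uninfected HepG2-A16-CD81EGFP cells, 3 × 10^3 per well, 1536-well, plated on prespotted compound at 10 μM final, parasite-free screening media added to match infected plates; puromycin 10 μM positive, DMSO 0.5% negative; run in parallel with 48 h PbLuc assay at 37 °C, 5% CO2; viability by CellTiter-Glo luminescence, normalized to controls.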

Structure (SMILES) | cytotoxicity at 10 µM [%]
O=C(NCCCN1CCCC1=O)Nc1ccc(Br)cc1Cl | -2.18
CN1C[C@@H](N)C[C@H]1c1nc(-c2ccc3c(c2)OCO3)no1 | -3.75
CC(=O)NC[C@H]1C[C@@H]2CCN1C[C@@H]2c1cc(-c2cccs2)nn1C | -7.99
CC(=O)N1N=C(c2ccccc2)OC1C(=O)NCCc1ccc(C)cc1 (configuration not stated) | 0.0915
CC(=O)N1N=C(c2ccco2)OC1C(=O)NCCc1ccc(F)cc1 (configuration not stated) | -1.92
O=C(NCC1CCOCC1)c1cc(-c2ccc3c(c2)CCO3)n[nH]1 | 2.63
COc1cccc(-c2nc(C)c(C(=O)N[C@H](CO)CCSC)s2)c1 | 4.63
O=C(c1cc(=O)c(OCc2ccccc2F)co1)N1CCCC1 | -0.321
CC1CCCN(C(=O)c2nnn(-c3ccc(C(F)(F)F)cc3)n2)C1 (configuration not stated) | -3.43
COCCN(C)C(=O)c1nc2c(s1)CCCN2C | -143
CC1CCc2nc(O)c(C(=O)NCCCN3CCN(C)CC3)cc2C1 (configuration not stated) | -11.6
Cc1csc(CCNC(=O)c2cc3c(nc2O)CCC(C)C3)n1 (configuration not stated) | -3.91
NC(=O)c1cnc(NC2CC2)nc1CCNC(=O)Cc1ccccc1 | 4.44
Cc1nc(C(=O)N2CCOC(Cc3ccccc3)C2)co1 (configuration not stated) | -3.24
NCCn1nc(C2CCN(Cc3ccccc3Cl)C2)c2nccnc21 (configuration not stated) | -14.9
Cc1ccc(S(=O)(=O)Nc2ccc(N3CCOCC3)cn2)cc1 | 3.92
CC(C)CC1(C(=O)NCc2nncn2C2CC2)CCC1 | -1.22
CS(=O)(=O)NCc1ccc(C(=O)NCc2ccc3c(c2)CCC3)o1 | -5.61
Cc1noc(CCCC(=O)N(CC2CCOC2)C2CC2)n1 (configuration not stated) | 13
CCCn1nc(C(=O)NC2(c3ccc(Cl)cc3)CCCC2)ccc1=O | 9.46
CN(c1ncccc1C#N)C1CCN(CCc2ccccn2)CC1 | 0.926
Cc1ccc(S(C)(=O)=O)cc1NCC(=O)NCCC1=CCCCC1 | 0.846
CC(C)(C)CC(NC(=O)N1CCC(C(N)=O)CC1)C(F)(F)F (configuration not stated) | -1.14

Structure (SMILES) | cytotoxicity at 10 µM [%]
CCC(C)(CC(=O)OC)NCc1nc(C)no1 (configuration not stated) | -5.69
Cn1cnnc1CNC(=O)c1ccc(Br)cc1O | -4.06
CCC(CC)(CNC(=O)OC(C)(C)C)NC(=O)C1CCOCC1 | 1.85
CCOCCCC(=O)Nc1[nH]nc(-c2ccncc2)c1C | 7.98
O=C(c1coc(-c2ccccc2)n1)N1CCCC1 | 5.47
CCCNC1(c2ccc(Cl)cc2)CCOCC1 | -0.0529
CN(CCCNC(=O)c1ccccc1OCC(N)=O)CC(F)(F)F | -7.53
Clc1ccccc1CNC(Cn1cncn1)c1ccccc1 (configuration not stated) | -2.88
O=C(CNC(=O)C1CCCC1)NCc1cnn(-c2ccc(F)cc2F)c1 | 8.21
O=C(NCC(O)c1ccc(F)cc1F)c1cccc(F)c1 (configuration not stated) | 7.43
Cc1nn(C)c(N2CCCN(C)CC2)c1CNC(=O)C(C)(C)C | -12
NC(=O)N1CCCN(CC(=O)NCCc2c(F)cccc2F)CC1 | -5.15
CC(C)(C(=O)NCc1ccc(C#N)cc1)n1cc(Br)cn1 | 12.4
O=S(=O)(c1ccc(F)cc1)N1CCN(CCCn2ccnc2)CC1 | -5.63
Cc1cc(CNC(=O)C2CCCN2C(=O)OC(C)(C)C)no1 (configuration not stated) | -4.12
CC(C)CC(C#N)NC(=O)COC1CCCCC1 (configuration not stated) | 5.42
CC(C)(C)c1nccc(N2CCN(C3CCS(=O)(=O)C3)CC2)n1 (configuration not stated) | 1.05
Cc1ccc(CCNC(=O)c2cccnc2)o1 | -0.996
Cc1n[nH]c(C2CN(C(=O)c3ccn(C)c(=O)c3)CCO2)n1 (configuration not stated) | -5.3
COc1cccc(CN(C(=O)NC2CC2)C2CCC(O)CC2)c1 (configuration not stated) | 6.8
Cc1cccc(C(=O)N2CCN(CCOC(C)C)CC2)n1 | -0.0394
CN(C(=O)Nc1cccc(C#N)c1)C1CCN(c2ccccn2)CC1 | 1.66
CN(CCOc1cccc(Cl)c1)Cc1nnc(C(C)(C)C)o1 | 8.65

Structure (SMILES) | cytotoxicity at 10 µM [%]
Brc1ccc(NCc2ccc(Cn3ccnc3)cc2)nc1 | 21.8
NC(=O)CCSc1n[nH]c(-c2ccc3c(c2)CCC3)n1 | -0.302
Cn1ccnc1COc1ccc(CSc2nncn2C2CC2)cc1 | 3.67
COc1cccc(N2CCC(CNC(=O)NCc3ccco3)C2)c1 (configuration not stated) | -127
CC(C)N(Cc1ccccc1)Cc1csc(-c2ncccn2)n1 | 7.76
CC(=O)N(CCc1nc(-c2cc(C(N)=O)co2)cs1)C(C)C | -4.91
CC1(c2ccc(Br)cc2)CC(=O)N(CCC(N)=O)C1=O (configuration not stated) | -3.74
Cc1ccc(CN(C)C)cc1NC(=O)C1CC1 | 1.32
CNC(=O)COc1c(C(C)=O)ccc(Cl)c1Cl | -0.769
O=C(Nc1ccc(-n2cncn2)c(F)c1)C1CCN(C(=O)C2CC2)CC1 | -2.83
CN(C)c1ccc(NC(=O)N2CCCC2c2ccsc2)cn1 (configuration not stated) | -7.81
Cc1nc(S(=O)(=O)N2CCSCC2)cn1C | -9.09
COCC(=O)N(C)Cc1ccc(OCc2cccs2)cc1 | 1.73
Cc1csc(CNC(=O)Nc2ccc3c(c2)OCO3)n1 | -15.7
CC(C)S(=O)(=O)NCC1CCCN(C(=O)c2ccc3c(c2)CCC3)C1 (configuration not stated) | -14.7
CCc1nc(N2CCC3(CC2)OCCCC3O)ncc1C (configuration not stated) | 7.41
COCC1CCN(C(=O)c2cn(Cc3ccccc3C(F)(F)F)nn2)C1 (configuration not stated) | 6.86
CCn1c(C2CCCN(Cc3ccc(OC)c(C)c3C)C2)nn(C)c1=O (configuration not stated) | 5.52
CCCn1ncc(C(=O)N2CCN(C(=O)c3ccc[nH]3)CC2)c1C | -151
O=C(Cc1ccc2c(c1)OCO2)N[C@@H]1CCNC[C@H]1O | 0.635
COc1nccnc1N1CCN(Cc2ccc(F)cc2)C(=O)C1 | 1.27
CCCOCCn1ncc(N2CCCC2)cc1=O | -10.7
CCOCC(=O)N1CCC(c2nc(-c3cccnn3)no2)CC1 | -3.3

Structure (SMILES) | cytotoxicity at 10 µM [%]
Cn1c(-c2ccccc2Cl)nc2cc(C(=O)NCC3(CO)CC3)cnc21 | -4.33
O=C(C1CNCCO1)N1CCC(c2cc(N3CCCC3)ncn2)CC1 (configuration not stated) | 6.15
CO[C@H]1CNC[C@@H]1NC(=O)c1cc(C)nc2c(C)c(C)ccc12 | 0.936
Cn1c(-c2ccccc2Cl)nc2cc(C(=O)NCCOCCO)cnc21 | -0.951
Cc1cc(N2CCOC(C(F)(F)F)C2)nc(-c2ccccc2O)n1 (configuration not stated) | -0.238
CN(Cc1cc(-c2ccccc2)no1)Cc1nccn1C | -2.27
CN(C)CC(C)(C)CN1CCC(c2ccnc(-c3cccc(O)c3)c2)C1 (configuration not stated) | 3.36
CCNc1ccnc(NCc2cn3nc(C)sc3n2)n1 | -3.41
CO[C@H]1CN(C(=O)c2ccc(-c3cc[nH]n3)cc2)CC[C@H]1N | 5.29
CCCOC(C)C(=O)N1CCC(O)(c2ccc3nc(C)ccc3c2)CC1 (configuration not stated) | 1.12
O=C(Nc1ccc(S(=O)(=O)Nc2c(F)cccc2F)cc1)N1CCCC1 | 5.66
O=C(c1ccc(C2CCCO2)s1)N1CCOCC1 (configuration not stated) | 10.3
CCc1cc(N2CCNCC2)n2nc(C)c(C)c2n1 | -2.59
CCOC(=O)C1CCCN(c2ccc(-c3nc(C)no3)cn2)C1 (configuration not stated) | -3.74
CC(COc1ccccc1)NCc1nc(-c2cccnc2)no1 (configuration not stated) | -14.1
NC(=O)c1cc(C2CCCN(C(=O)CCc3ccncc3)C2)n[nH]1 (configuration not stated) | -8.99
Cc1ccc(NC2CCN(C(=O)CCc3nccs3)CC2)nn1 | -9.93
Cc1ccccc1CNC(=O)CN1CCCC(Cc2nccn2C)C1 (configuration not stated) | -15.4
Cc1ccc(-c2nnc(CN3CCCC(Cn4cncn4)C3)o2)cc1 (configuration not stated) | -9.07
CC(O)CN1CCC(CNCc2ccccc2Cl)CC1 (configuration not stated) | -11.9
COc1cccc(COCC(=O)N2CCCCCC2)c1 | -3.48
O=C(CCCc1nnc(-c2ccccc2)o1)N1CCN(C2CC2)CC1 | -12
Cc1nn(C)c(C)c1C1CCCN1CC(=O)Nc1ccc(Cl)cn1 (configuration not stated) | -7.1

Structure (SMILES) | cytotoxicity at 10 µM [%]
CC(C)Oc1ncccc1CNC(=O)c1ccccn1 | -21.3
CCc1n[nH]c(C2CN(C(=O)c3cnc(C)nc3CC)CCO2)n1 (configuration not stated) | -3.39
CC(c1nc(C2CC2)no1)N1CCN(Cc2nnc(C3CC3)o2)CC1 (configuration not stated) | 7.7
CC(C)C(=O)NCc1ccc(N(C)C)cc1 | -18.1
CNS(=O)(=O)c1cccc(CNC(=O)NCC2CCOC2)c1 (configuration not stated) | -9.97
CC(C(=O)Nc1ccnn1C(C)C)N1CCCN(c2nccs2)CC1 (configuration not stated) | -9.39
CCCc1cc(C(=O)NCCn2nc3ccccn3c2=O)[nH]n1 | -3.56
CCOc1cccc(NS(=O)(=O)c2cc(C(=O)O)cs2)c1 | -4.41
O=C(CN1CC(c2nc(C3CC3)no2)C1)NCc1ccc(F)cc1 | 0.291
Cc1ccc(CN2CCCn3cnc(COCC4CC4)c3C2)o1 | 8.82
CC(C)N(C)[C@@H]1CCN(c2ncccn2)[C@H]1Cc1ccncc1 | -3.42
CC(C)n1cnc2c1C(C(=O)N1CCOCC1)N(CC1CC1)CC2 (configuration not stated) | 7.98
Cc1cnc(N2CCC3(C2)C(=O)N(C)CCN3Cc2cccnc2)nc1 (configuration not stated) | -6.98
CN(C)C(=O)NCc1nnn2c1CN(CC1CCOCC1)CCC2 | -128
NCC1(c2cccc(Br)c2)CCOCC1 | -8.45
O=C(C1CC1)N1CC[C@@H]2[C@H](CC1)N(Cc1cccnc1)CCS2(=O)=O | -1.84
CC(C)N(C)Cc1nnn2c1CN(Cc1cccnc1)CCC2 | 11.3
O=C(C1CCC1)N1C[C@H]2CC[C@@H](C1)N(S(=O)(=O)c1ccccc1)C2 | -10
O=c1c(=CS(=O)(=O)Nc2ccc(Cl)cc2)[nH]c(=O)n2cccc12 | -7.67
O=C(c1cccnc1)N1C[C@H]2CC[C@@H](C1)N(Cc1cccc(Cl)c1F)C2 | -9.24
